# Most compounds without a hit are left out; they make up all but 5.1% or so of the library.
# STAT1 activator: STAT1 signaling activators, primary screen, cell-based, HTS, luciferase reporter; NIH 3T3 STAT1-luciferase reporter, IFN-gamma, luminescence; 100% = IFN-gamma alone, no compound; activation (% of control), % at 5.5 µM; actives 2.6% (n = 200,000);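 active means activation above the screen-wide mean activation plus 3 SD, cut at about 130% in these data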;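 further: raw ratio to IFN-gamma control signal so 100% means no change and 0% no light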
# STAT3 activator: IL-6 driven STAT3 reporter potentiators, primary screen, U3A cells, luciferase, luminescence, MLSCN library; IL-6 STAT3-luciferase reporter; 100% = signal with IL-6 EC80 alone; actives 0.91% (n = 190,000); activation (% of control), % at 5.6 µM; AID 871, 2007;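 active means activation above the screen-wide mean of compound activation plus 3 SD, cut at about 130% in these data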;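 further: 0% = background luminescence of wells with medium and substrate only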
#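 system = STAT3-luciferase reporter U3A cells | reagent = IL-6 stimulus at 33 ng/mL final | timing = 1 h compound pre-exposure, 6 h IL-6 stimulation, 37 °C | measured by = luminescence | evaluation = % activation versus median of IL-6-stimulated wells | control set = IL-6-only wells as 100% reference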
# NF-kB expr up: activators of NF-kB expression in neurons, primary screen, cell-based, HTS; human neuronal cells, NF-kB reporter expression; stronger effect = higher value; actives 1.6% (n = 190,000); fold change at 12.5 µM; in the data active means fold change above about 3.3
# STAT3 inh: IL-6 driven STAT3 reporter inhibitors, primary screen, U3A cells, luciferase, luminescence, MLSCN library; IL-6 STAT3-luciferase reporter; host cell line lacks STAT1; inhibition, % at 5.5 µM; AID 862, 2007; actives 0.89% (n = 190,000);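 active means inhibition above the mean inhibition across all screened compounds plus 3 SD, cut at about 44% in these data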;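 further: 0% = DMSO only wells and 100% = 100 µM nifuroxazide control wells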
# STAT1 blocker: STAT1 signaling inhibitors, primary screen, cell-based, HTS, luciferase reporter; NIH 3T3 STAT1-luciferase reporter, IFN-gamma, luminescence; actives 0.35% (n = 200,000); AID 920, 2007; inhibition, % at 5.5 µM;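 active means inhibition above a set limit, the mean inhibition across all tested compounds plus 3 SD, cut at about 34% in these data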;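 further: 0% = IFN-gamma with DMSO and 100% = IFN-gamma with 300 µM nifuroxazide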
# APP 5'UTR act: activators of APP 5'UTR luciferase reporter, primary screen, SH-SY5Y cells. SH-SY5Y APP 5'UTR luciferase reporter, luminescence; zero percent = DMSO vehicle wells. actives 1% (n = 190,000). activation, % at 2 µM;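 active means activation above a set limit, based on mean plus 3 SD of controls, cut at about 140% in these data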
# * = called active by the depositor; · = no result shown.
SMILES,STAT1 activator,STAT3 activator,NF-kB expr up,STAT3 inh,STAT1 blocker,APP 5'UTR act
Brc1ccc2nc(N3CCN(c4ccccc4)CC3)sc2c1,129*,97,2,9,-36,132
CCC(=O)NC(=S)Nc1ccc2oc(-c3ccc(OC)cc3)nc2c1,125,98,1.8,10,-29,137*
Cc1cc(C)n(C(=O)/C(C#N)=C/N(C)C)n1,106,99,0.97,5,-8,-13
Cc1ccc(S(=O)(=O)N2CCC(C(=O)OCc3ccc([N+](=O)[O-])cc3)CC2)cc1,104,105,1.1,-6,-4,-14
N#Cc1cnc(SCCc2ccccc2)nc1N,124,92,1.2,13,-26,20
Cc1ccnc(N=Cc2nc(-c3ccccc3Br)oc2O)c1,142*,91,2,13,-47,20
CCOc1cc(C(=O)OCC(=O)c2cc(C)n(CC3CCCO3)c2C)ccc1OCC(=O)N1CCOCC1 (stereo unspecified),84,102,1.3,0,16,3
C#CC(C)(CC)NC(=O)c1cc(OC)c(OC)c(OC)c1 (stereo unspecified),93,103,1.1,-3,8,4
CCCC(=O)c1ccc(N2CCCCC2)c(F)c1,130*,102,1.8,5,-34,51
Cc1ccsc1C1NC(=O)c2c(sc3c2CCCC3)N1 (stereo unspecified),133*,108,1.8,-2,-35,83
Cc1c(C(=O)Nc2ccncc2)sc2nc(-c3ccccc3)cn12,96,76,0.47,30,5,10
CCCN(CC1CC1)C(=O)CCc1nnc(C(OC)c2ccccc2)o1 (stereo unspecified),103,106,1.5,-2,-5,3
Cc1occc1C(=O)N/N=C/c1ccc(Br)s1,139*,96,2.6,10,-46,66
Cc1cc(C)n2nc(C(=O)NCc3ccccc3)cc2n1,98,102,1.3,2,2,6
CC1(C(=O)OCC(=O)c2c[nH]c3ccccc23)CC1(Cl)Cl (stereo unspecified),138*,115,2.3,-20,-41,145*
CC1CCC/C(=C\Nc2ccc(C(=O)O)cc2)C1=O (stereo unspecified),149*,94,3.8*,11,-56,139*
COc1cc(CC(=O)OCC(=O)Nc2cccc([N+](=O)[O-])c2)cc(OC)c1OC,92,88,0.9,13,9,4
COc1ccc(-c2cc(C(=O)NCC(C)C)no2)cc1,133*,94,5*,6,-36,26
Nc1ccccc1SCc1cn2ccccc2n1,146*,95,1,10,-50,88
O=C(O)c1ccc(/C=N/Nc2cccc(C(F)(F)F)c2)cc1,149*,113,1.1,-7,-55,24
O=C(Nc1ccccc1Br)c1ccc(OC(=S)N2CCOCC2)cc1,135*,90,2.3,14,-40,78
O=C(OCc1ccccc1)c1cccc(-c2nnc(-c3ccccc3)o2)c1,93,104,2,-5,8,5
O=C(O)CCCCCn1c(SCc2cc(=O)n3ccccc3n2)nc2ccsc2c1=O,101,93,0.92,12,-1,-15
O=C(N/N=C/C(Br)=C\c1ccccc1)c1n[nH]c2c1CCC2,129*,142*,8.3*,-50,-32,-96
c1ccc(Nc2nc(-c3cccnc3)cs2)nc1,144*,88,5*,18,-49,194*
SMILES,STAT1 activator,STAT3 activator,NF-kB expr up,STAT3 inh,STAT1 blocker,APP 5'UTR act
COc1ccc(C2=NCCn3cccc32)c(OC)c1,92,102,1.2,3,9,0
Nc1c(C(=O)Nc2nc3ccccc3s2)sc2nc(-c3cccs3)ccc12,140*,91,2.1,18,-51,110
CN(C)CCCNC(=O)c1cc2sc3ccccc3c2s1,106,102,1.4,4,-7,-5
COc1ccc(CNC(=O)c2n[nH]c3ccccc23)cc1OC,93,101,1,-1,9,15
CC(C)n1c(-c2ccco2)csc1=Nc1cccnc1,91,135*,0.72,-34,10,-1
CCOC(=O)Cc1csc(NC(=O)CC)n1,95,94,1.1,10,5,-23
COc1ccc(Cl)cc1NC(=O)COC(=O)c1cc(NS(=O)(=O)c2cccs2)ccc1O,100,102,1.1,-2,0,-6
C=CCn1c(O)c(C=Nc2ccccc2)sc1=S,129*,102,1.6,0,-33,39
O=C(NCc1ccccc1)c1cc[n+](Cc2ccccc2)cc1,97,103,1.1,-2,2,-10
Cc1cc(/C=N/NC(=O)c2cccc(N(C)C)c2)c(C)n1-c1cc(C(=O)O)cc(C(=O)O)c1,113,105,1.4,4,-16,4
COc1ccc(NC(=O)c2ccco2)c([N+](=O)[O-])c1,138*,92,2.5,5,-41,49
O=c1cc(-c2ccccc2[N+](=O)[O-])oc2ccccc12,110,116,1,-12,-11,24
c1ccc2c(c1)nc(NC1CCCCC1)c1nncn12,113,136*,0.68,-37,-14,-8
Cc1cccc(/C=C2\CCC(=C3SCCCS3)C2=O)c1,90,84,2.4,26,11,172*
CCCn1cc(NC(=O)c2cc(-c3ccccc3)on2)cn1,130*,103,3.6*,4,-32,0
C=CCN=c1scc(-c2ccc(F)cc2)n1/N=C/c1ccccn1,120,100,3.3*,-5,-22,47
CCOC(=O)c1sc2nc(CSc3ccccc3)nc(NCCN(C)C)c2c1C,105,104,0.82,-4,-5,31
Cc1ccc(Nc2nc(N)nc(CSCCO)n2)cc1,121,119,2.1,-20,-24,57
CCCc1ccc(-c2ccc(F)c(N)c2)nc1,67,24,4.2*,97*,37*,140*
O=C(OCc1ccc(Cl)cc1Cl)c1ccncc1,103,97,0.98,8,-3,-3
CNc1cc(CSc2ccc(Cl)cc2)nc(C)n1,135*,106,2.4,0,-38,87
Cc1cccc(/C(N)=N/OC(=O)COc2ccccc2Cl)c1,135*,103,1.7,1,-40,49
Cc1ccc(C(=O)N2NC(c3ccc(F)cc3)C3C(=O)N(c4ccc(C)c(C)c4)C(=O)C32)cc1 (stereo unspecified),103,110,1.2,-12,-3,2
CC(C)C(=O)Nc1ccc(NC(=O)c2ccccc2Cl)nc1,132*,111,1.9,-10,-36,33
COc1cc(NC(=O)c2ccco2)c(C(=O)OCC(=O)c2c[nH]c3ccccc23)cc1OC,99,114,0.88,-16,2,0
COc1ccc(C(=O)NCc2ccc(-c3nc4ccccc4s3)cc2)cc1OC,121,94,1.7,12,-22,52
COc1ccc(OC(=O)c2cnn(-c3ccccc3)c2C)cc1,150*,97,5.9*,4,-55,106
